What was measured:
HL-60 [1] = test: Cytotoxicity against human HL60 cells assessed as cell viability after 48 hrs by celltiter-blue assay; type: functional, cell-based; conditions: HL-60, 48 h
Outline: (§1)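 Tumour cell growth inhibition was measured in vitro, following the lab's established procedure. IC50 values are the mean of at least two independent experiments, each run in triplicate.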

K562 [2] = test: Cytotoxicity against human K562 cells assessed as cell viability after 48 hrs by celltiter-blue assay; type: functional, cell-based; conditions: K562, 48 h; outline: as §1
CCRF-CEM [3] = test: Cytotoxicity against human CCRF-CEM cells assessed as cell viability after 48 hrs by celltiter-blue assay; type: functional, cell-based; outline: as §1
HL-60 [4] = test: Ratio of IC50 for human HL60/MX2 cells to IC50 for human HL60 cells; type: functional
Outline: (§2)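 Each resistant subline and its matched parental line were tested in the same growth-inhibition assay, with IC50 taken as the mean of at least two independent experiments in triplicate. The MDR/parental IC50 ratio is reported as relative sensitivity: above 1 means resistance, below 1 means collateral sensitivity. Parental lines came from different sources for each resistant pair.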

HL-60 [5] = test: Ratio of IC50 for human HL60/ADR cells to IC50 for human HL60 cells; type: functional; outline: as §2
HL-60 [6] = test: Ratio of IC50 for daunorubicin-resistant human HL60 cells to IC50 for human HL60 cells; type: functional; outline: as §2
HL-60 [7] = test: Ratio of IC50 for doxorubicin-resistant human HL60 cells to IC50 for human HL60 cells; type: functional; outline: as §2
K562 [8] = test: Ratio of IC50 for doxorubicin-resistant human K562 cells to IC50 for human K562 cells; type: functional; outline: as §2
K562 [9] = test: Ratio of IC50 for human K562/HHT300 cells to IC50 for human K562 cells; type: functional; outline: as §2
CCRF-CEM [10] = test: Ratio of IC50 for human CCRF-CEM/C2 cells IC50 for human CCRF-CEM cells; type: functional; outline: as §2
CCRF-CEM [11] = test: Ratio of IC50 for human CCRF-CEM/VM-1-5 cells IC50 for human CCRF-CEM cells; type: functional; outline: as §2
CCRF-CEM [12] = test: Ratio of IC50 for human CCRF-CEM/VLB100 cells IC50 for human CCRF-CEM cells; type: functional; outline: as §2

CCOC(=O)CC1C(C(=O)OCC)=C(N)Oc2ccc(-c3ccc(F)cc3F)cc21 (racemic)
IC50 (HL-60 [1]): 76.6 µM

CCOC(=O)CC1C(C(=O)OCC)=C(N)Oc2ccc(-c3cccc(F)c3)cc21 (racemic)
IC50 (HL-60 [1]): 76.4 µM

CN(C)CC[C@H](CSc1ccccc1)Nc1ccc(S(=O)(=O)NC(=O)c2ccc(N3CCN(Cc4ccccc4-c4ccc(Cl)cc4)CC3)cc2)cc1[N+](=O)[O-] [ABT 737]
IC50 (HL-60 [1]): 0.76 µM
IC50 (K562 [2]): 34.7 µM
IC50 (CCRF-CEM [3]): 0.74 µM
Ratio IC50 (HL-60 [4]): 1.5
Ratio IC50 (HL-60 [5]): 4.5
Ratio IC50 (HL-60 [6]): 4.9
Ratio IC50 (HL-60 [7]): 19.7
Ratio IC50 (K562 [8]): 2.7
Ratio IC50 (K562 [9]): 2.3
Ratio IC50 (CCRF-CEM [10]): 0.2
Ratio IC50 (CCRF-CEM [11]): 2.2
Ratio IC50 (CCRF-CEM [12]): 0.3

CCOC(=O)CC1C(C(=O)OCC)=C(N)Oc2ccc(-c3cccc(C(N)=O)c3)cc21 (racemic)
IC50 (HL-60 [1]): 5.4 µM

CC[C@]1(O)C[C@H]2CN(CCc3c([nH]c4ccccc34)[C@@](C(=O)OC)(c3cc4c(cc3OC)N(C=O)[C@H]3[C@@](O)(C(=O)OC)[C@H](OC(C)=O)[C@]5(CC)C=CCN6CC[C@]43[C@@H]65)C2)C1 [VINCRISTINE]
IC50 (HL-60 [1]): 6e-05 µM
IC50 (K562 [2]): 0.0001 µM
IC50 (CCRF-CEM [3]): 0.00017 µM
Ratio IC50 (HL-60 [4]): 1
Ratio IC50 (HL-60 [5]): 1
Ratio IC50 (HL-60 [7]): >1000
Ratio IC50 (K562 [8]): >1000
Ratio IC50 (K562 [9]): >1000
Ratio IC50 (CCRF-CEM [10]): 1
Ratio IC50 (CCRF-CEM [11]): 1
Ratio IC50 (CCRF-CEM [12]): >1000

CCOC(=O)CC1C(c2nc(-c3ccc(OC)cc3)no2)=C(N)Oc2ccc(-c3cc(OC)cc(OC)c3)cc21 (racemic)
IC50 (HL-60 [1]): > 80 µM

C#CCOC(=O)CC1C(C(=O)OCC#C)=C(N)Oc2ccc(-c3ccc(NCC)cc3)cc21 (racemic)
IC50 (HL-60 [1]): 7.27 µM

CCOC(=O)CC1C(C#N)=C(N)Oc2ccc(-c3cc(OC)cc(OC)c3)cc21 (racemic)
IC50 (HL-60 [1]): 19.6 µM

O=C1c2c(O)ccc(O)c2C(=O)c2c(NCCNCCO)ccc(NCCNCCO)c21 [MITOXANTRONE]
IC50 (HL-60 [1]): 0.016 µM
IC50 (K562 [2]): 0.51 µM
IC50 (CCRF-CEM [3]): 0.036 µM
Ratio IC50 (HL-60 [4]): >20
Ratio IC50 (HL-60 [5]): 2.4
Ratio IC50 (HL-60 [6]): >10
Ratio IC50 (HL-60 [7]): >20
Ratio IC50 (K562 [8]): 5.1
Ratio IC50 (K562 [9]): >10
Ratio IC50 (CCRF-CEM [10]): 3
Ratio IC50 (CCRF-CEM [11]): >30
Ratio IC50 (CCRF-CEM [12]): 2.3

CCOC(=O)CC1C(C(=O)OCC)=C(N)Oc2ccc(-c3cccnc3)cc21 (racemic)
IC50 (HL-60 [1]): 21.5 µM

CCOC(=O)CC1C(C(=O)OCC)=C(N)Oc2ccc(-c3ccccc3F)cc21 (racemic)
IC50 (HL-60 [1]): 73 µM

C#CCOC(=O)CC1C(C(=O)OCC#C)=C(N)Oc2ccc(-c3cccc(NCCO)c3)cc21 (racemic)
IC50 (HL-60 [1]): 0.63 µM

C#CCOC(=O)CC1C(C(=O)OCC#C)=C(N)Oc2ccc(-c3cccc(N(C)C)c3)cc21 (racemic)
IC50 (HL-60 [1]): 12 µM

CCOC(=O)CC1C(C(=O)OCC)=C(N)Oc2ccc(-c3ccnc(OC)c3)cc21 (racemic)
IC50 (HL-60 [1]): 10.2 µM

CCOC(=O)CC1C(C(=O)OCC)=C(N)Oc2ccc(-c3ccco3)cc21 (racemic)
IC50 (HL-60 [1]): > 80 µM

C#CCOC(=O)CC1C(C#N)=C(N)Oc2ccc(-c3cccc(N)c3)cc21 (racemic)
IC50 (HL-60 [1]): 43.9 µM

C#CCOC(=O)CC1C(C(=O)OCC)=C(N)Oc2ccc(-c3cccc(NCC)c3)cc21 (racemic)
IC50 (HL-60 [1]): 17.2 µM

CCOC(=O)CC1C(C(=O)OCC)=C(N)Oc2ccc(-c3ccccn3)cc21 (racemic)
IC50 (HL-60 [1]): 76.9 µM

C#CCOC(=O)CC1C(C(=O)OCC#C)=C(N)Oc2ccc(-c3cccc(-n4cnnn4)c3)cc21 (racemic)
IC50 (HL-60 [1]): 1.62 µM

C#CCOC(=O)CC1C(C(=O)OCC#C)=C(N)Oc2ccc(-c3ccc(N)cc3)cc21 (racemic)
IC50 (HL-60 [1]): 0.61 µM
IC50 (K562 [2]): 2.36 µM
IC50 (CCRF-CEM [3]): 1.47 µM
Ratio IC50 (HL-60 [4]): 1
Ratio IC50 (HL-60 [5]): 0.26
Ratio IC50 (HL-60 [6]): 0.27
Ratio IC50 (HL-60 [7]): 0.6
Ratio IC50 (K562 [8]): 1.08
Ratio IC50 (K562 [9]): 1.1
Ratio IC50 (CCRF-CEM [10]): 0.54
Ratio IC50 (CCRF-CEM [11]): 0.42
Ratio IC50 (CCRF-CEM [12]): 0.93

C#CCOC(=O)CC1C(C(=O)OCC)=C(N)Oc2ccc(-c3ccc(N)cc3)cc21 (racemic)
IC50 (HL-60 [1]): 10.5 µM

COc1cccc2c1C(=O)c1c(O)c3c(c(O)c1C2=O)C[C@@](O)(C(=O)CO)C[C@@H]3O[C@H]1C[C@H](N)[C@H](O)[C@H](C)O1 [DOXORUBICIN]
IC50 (HL-60 [1]): 0.04 µM
IC50 (K562 [2]): 0.44 µM
IC50 (CCRF-CEM [3]): 0.11 µM
Ratio IC50 (HL-60 [4]): 5.3
Ratio IC50 (HL-60 [5]): >15
Ratio IC50 (HL-60 [6]): >50
Ratio IC50 (HL-60 [7]): >100
Ratio IC50 (K562 [8]): >10
Ratio IC50 (K562 [9]): >20
Ratio IC50 (CCRF-CEM [10]): 6.7
Ratio IC50 (CCRF-CEM [11]): >15

CCOC(=O)CC1C(C(=O)OCC)=C(N)Oc2ccc(-c3cc(OC)cc(OC)c3)cc21 (racemic)
IC50 (HL-60 [1]): 10.7 µM
